Assay outcomes deposited in PubChem by several laboratories.
TbHK1 inh – blocks Trypanosoma brucei hexokinase 1 activity | recombinant TbHK1, G6PDH-coupled NADH A340 | inhibition, % at 10 µM | hit rate 0.11% among 220,000 | AID 1430;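 active means inhibition of 50% or more in the single-dose primary screen; inactive means inhibition below 50%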
RanGTP-Imp inh – inhibitors of RanGTP-importin-beta interaction, primary screen, biochemical, FRET, CFP-Ran, YFP-importin-beta, homogeneous. hit rate 1.1% among 300,000. cell-free CFP-Ran/YFP-importin-beta FRET ratio. inhibition, % (concentration not given with the values);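 active means more than half of the replicate wells show a fall in the fluorescence ratio signal beyond about 16%, limit read from the data, passing the limit was not always enough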;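 further: 0% = DMSO wells and 100% = Ran loaded with GDP instead of GTP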
Runt-CBFb FRET – blocks binding of human RUNX1 Runt domain to CBFb; hit rate 0.46% among 220,000; Q01196+Q13951; Cerulean-Runt/Venus-CBFb FRET ratio 530/480, 1 h; AID 1496; inhibition, % at 20 µM;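 active means inhibition over about 50% at 20 µM in the single-dose screen, limit read from the data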;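 further: 0% = DMSO wells and 100% = excess unlabeled CBFb competitor control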
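Assay system: Cerulean-Runt domain / Medium: Tris 50 mM pH 7.5, KCl, K2SO4, 0.01% BSA / Timing: protein complex preformed 1 h, compound exposure 1 h, room temperature, dark / Measured by: FRET, excitation 422 nm, emission at 530 and 480 nm / Evaluation: loss of energy transfer signal / Control set: 5 µM unlabeled CBFb as full-inhibition high control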
Hck Nef HTS – inhibitors of human Hck kinase activated by Nef | Recombinant Hck-YEEI plus Nef, Z-Lyte FRET kinase assay | inhibition, % at 20 µM | hit rate 0.68% among 220,000;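 active means Hck-Nef kinase inhibition above about 50%, limit read from the data; inactive means inhibition below that limit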;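 further: 0% = DMSO with Hck plus Nef and 100% = Hck alone without Nef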
Target sequence (P08631 whole entry, looked up): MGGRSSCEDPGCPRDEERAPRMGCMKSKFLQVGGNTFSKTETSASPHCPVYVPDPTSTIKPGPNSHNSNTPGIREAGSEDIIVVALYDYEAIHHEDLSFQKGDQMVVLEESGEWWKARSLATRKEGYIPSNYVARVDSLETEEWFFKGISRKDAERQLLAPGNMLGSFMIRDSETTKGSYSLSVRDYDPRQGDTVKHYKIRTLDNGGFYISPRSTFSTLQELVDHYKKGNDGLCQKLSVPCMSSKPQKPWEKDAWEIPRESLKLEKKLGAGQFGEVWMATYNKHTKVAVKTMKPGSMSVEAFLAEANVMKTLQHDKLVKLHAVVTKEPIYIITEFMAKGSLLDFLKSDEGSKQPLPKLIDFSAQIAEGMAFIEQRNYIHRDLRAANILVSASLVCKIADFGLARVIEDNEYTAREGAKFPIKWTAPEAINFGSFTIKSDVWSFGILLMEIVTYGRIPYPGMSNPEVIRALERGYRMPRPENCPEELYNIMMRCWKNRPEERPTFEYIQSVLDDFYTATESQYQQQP
Runt-SMMHC FRET – blocks binding of human RUNX1 Runt domain to CBFb-SMMHC | Cerulean-Runt/Venus-CBFb-SMMHC FRET ratio 530/480, 1 h | inhibition, % at 20 µM | hit rate 0.74% among 220,000;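 active means mean inhibition across duplicate retests at 20 µM reaching about 50%, limit read from the data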;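 further: 0% = DMSO wells and 100% = wells with excess untagged CBFb-SMMHC; inhibitors lower the FRET ratio by blocking Runt binding to CBFb-SMMHC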
* = called active by the depositor; ! = not confirmed by another sample. In the library only some 1.9% were active in any assay of this set; here they are far more common.

What do the screens show for `COc1ccc(Nc2c3ccccc3nc3ccccc23)cc1`?
RanGTP-Imp inh: 67*

What do the screens show for `COC(=O)c1cc(S(=O)(=O)NCCN2CCOCC2)cn1C`?
RanGTP-Imp inh: 2

What do the screens show for `CCCN1CCc2c(sc(NC(=O)c3ccc(S(=O)(=O)N4CCN(C(=O)OCC)CC4)cc3)c2C(N)=O)C1`?
RanGTP-Imp inh: 96*

What do the screens show for `COc1ccc2[nH]c3c(NCCC4=CCCCC4)ncnc3c2c1`?
TbHK1 inh: 1; RanGTP-Imp inh: 2; Hck Nef HTS: 92*; Runt-SMMHC FRET: -2

Results for Cc1ccccc1CN1CCN(C(=O)CC(C)C)CC1 ?
RanGTP-Imp inh: 1

What do the screens show for `O=C(Cn1ncc2c([nH]c3ccccc32)c1=O)NCC1CCN(Cc2ccccc2F)CC1`?
RanGTP-Imp inh: 2

Results for COc1cc(/C=C(\C#N)C(=O)NC(C)C)ccc1OCc1ccc(C(=O)O)cc1 ?
TbHK1 inh: -44; RanGTP-Imp inh: -3; Runt-CBFb FRET: -2; Hck Nef HTS: 33; Runt-SMMHC FRET: 3

Results for OCCN1CCN(Cc2cc(Cl)c3cccnc3c2O)CC1 ?
TbHK1 inh: -7; RanGTP-Imp inh: 40*; Runt-CBFb FRET: 4; Hck Nef HTS: 1; Runt-SMMHC FRET: -6

Results for Cc1sc(/C=C2\C(=O)ON=C2c2ccccc2)cc1Br ?
TbHK1 inh: 1; RanGTP-Imp inh: -3; Runt-CBFb FRET: 0; Hck Nef HTS: 7; Runt-SMMHC FRET: 4

How did CCCCn1nc(NC(=O)CC)c2cc3cc(OC)ccc3nc21 do in these assays?
RanGTP-Imp inh: 65*

Results for COc1cc(S(=O)(=O)NC2CCSc3ccccc32)ccc1NC(C)=O (centres undefined) ?
RanGTP-Imp inh: 5

How did CCC(=O)Nc1nn(C)c2nc3c(C)cccc3cc12 do in these assays?
TbHK1 inh: -4; RanGTP-Imp inh: 22*; Runt-CBFb FRET: 18; Hck Nef HTS: 23; Runt-SMMHC FRET: 86

What do the screens show for `Cc1ccccc1N1CCN(C2CCCN(C(=O)c3noc4c3CCCC4)C2)CC1` (centres undefined)?
RanGTP-Imp inh: 1

What do the screens show for `Cc1cc(NS(=O)(=O)c2ccc(NC(=O)c3cc4c(=O)n5ccccc5nc4s3)cc2)nc(C)n1`?
TbHK1 inh: -8; RanGTP-Imp inh: 7; Runt-CBFb FRET: 33; Hck Nef HTS: 19; Runt-SMMHC FRET: 74*

What do the screens show for `N=c1c(C(=O)NC2CCCC2)cc2c(=O)n3ccccc3nc2n1Cc1ccccc1`?
RanGTP-Imp inh: 177*

How did O=C(/C=C/c1ccc(Cl)cc1)N1CCOCC1 do in these assays?
RanGTP-Imp inh: 1

Results for CCc1nnc(NC(=O)CSc2nc3ccccc3s2)s1 ?
TbHK1 inh: 5; RanGTP-Imp inh: -1; Runt-CBFb FRET: -1; Hck Nef HTS: 1; Runt-SMMHC FRET: -52

How did Cc1ccc2nccc(C(=O)N3CCCC(Nc4ccc(F)cc4)C3)c2c1 (centres undefined) do in these assays?
RanGTP-Imp inh: -2

What do the screens show for `COc1ccccc1NC(=O)c1cc2ccc(O)cc2o/c1=N\O`?
TbHK1 inh: -2; RanGTP-Imp inh: 135*; Runt-CBFb FRET: 95*; Hck Nef HTS: 6; Runt-SMMHC FRET: 81*

How did CN(C)CCNC(=O)c1nn(C)c2c1CCc1ccccc1-2 do in these assays?
RanGTP-Imp inh: -3

What do the screens show for `Cc1c(/C(O)=C2/C(=O)C(=O)N(CCN3CCOCC3)C2c2ccccn2)cnn1-c1ccccc1` (centres undefined)?
TbHK1 inh: -9; RanGTP-Imp inh: 35*; Runt-CBFb FRET: 12; Hck Nef HTS: -18; Runt-SMMHC FRET: 18

Results for CC1CN(c2sc(S(C)(=O)=O)nc2S(=O)(=O)c2ccc(Cl)cc2)CC(C)O1 (centres undefined) ?
RanGTP-Imp inh: 16*

Results for O=C1C=C(Nc2ccc(Cl)cc2)CC(c2ccco2)C1 (centres undefined) ?
TbHK1 inh: -18; RanGTP-Imp inh: 29*; Runt-CBFb FRET: 1; Hck Nef HTS: 10; Runt-SMMHC FRET: -1

Results for O=C(O)c1cc2c(ccc3ccccc32)oc1=O ?
TbHK1 inh: -5; RanGTP-Imp inh: 0; Runt-CBFb FRET: 12; Hck Nef HTS: -15; Runt-SMMHC FRET: 11

Results for CCN(CC)c1ccc(/C=N/NC(=O)c2cccc(S(=O)(=O)N3CCOCC3)c2)c(O)c1 ?
TbHK1 inh: -9; RanGTP-Imp inh: -1; Runt-CBFb FRET: 20; Hck Nef HTS: -62; Runt-SMMHC FRET: 92*

What do the screens show for `O=C(Nc1ccc(F)cc1)c1cccnn1`?
RanGTP-Imp inh: 2

How did Cc1nc2scc(C)n2c(=O)c1S(=O)(=O)N1CCN(c2cccc(C(F)(F)F)c2)CC1 do in these assays?
RanGTP-Imp inh: 2

Results for O=C(CN1C(=O)S/C(=C\c2cc(Cl)c(O)c(Cl)c2)C1=O)Nc1ccccc1 ?
RanGTP-Imp inh: 51*

Results for N#Cc1c2c(c(NCCCN3CCOCC3)n3c1nc1ccccc13)CCC2 ?
TbHK1 inh: 3; RanGTP-Imp inh: -3; Runt-CBFb FRET: 12; Hck Nef HTS: 61*; Runt-SMMHC FRET: 37

How did Cc1cccn2c(=O)c3cc(C#N)c(=NC(=O)c4ccccc4)n(Cc4ccco4)c3nc12 do in these assays?
RanGTP-Imp inh: 110*

What do the screens show for `CCOCCCn1c(=NC(=O)c2cccs2)c(C#N)cc2c(=O)n3cccc(C)c3nc21`?
TbHK1 inh: 6; RanGTP-Imp inh: 121*; Runt-CBFb FRET: 76*; Hck Nef HTS: 20; Runt-SMMHC FRET: 81*

How did O=C(NCc1ccco1)C(=O)N1CCCC1 do in these assays?
TbHK1 inh: 2; RanGTP-Imp inh: 4; Runt-CBFb FRET: 1; Hck Nef HTS: 16; Runt-SMMHC FRET: 0

Results for CN1CCc2c(sc(/N=C/c3c[nH]c4ccccc34)c2C#N)C1 ?
TbHK1 inh: -15; RanGTP-Imp inh: 4; Runt-CBFb FRET: 50; Hck Nef HTS: 27; Runt-SMMHC FRET: 3
